# Compound activity (PubChem)
# CHT PAM: CHT positive allosteric modulators, primary screen, cell-based, membrane potential dye, choline EC20; High affinity choline transporter 1 (Homo sapiens), Q9GZV3; CHT-expressing cells; stronger effect = higher value; LV-AA mutant CHT in HEK293 cells; B-score at 10 µM; 310,000 compounds, 0.49% hits; AID 488977, 2010;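 active = initial fluorescence not abnormally high and integrated response B-score, plate-corrected, over 3 SD above library mean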
# TNAP inh hiacc: human TNAP enzyme inhibitors, primary screen, biochemical, luminescent, high phosphate acceptor level, uHTS; Alkaline phosphatase, tissue-nonspecific isozyme (Homo sapiens), P05186; purified TNAP, CDP-star luminescence, 1 M DEA; inhibition, % at 20 µM; 200,000 compounds, 0.03% hits;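 active = over 50% inhibition of tissue-nonspecific alkaline phosphatase at 20 µM in the single-dose screen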;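 also: plate controls were DMSO wells for no effect and EDTA-quenched wells as full inhibition for full effect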
# Target sequence (P05186 whole entry, looked up): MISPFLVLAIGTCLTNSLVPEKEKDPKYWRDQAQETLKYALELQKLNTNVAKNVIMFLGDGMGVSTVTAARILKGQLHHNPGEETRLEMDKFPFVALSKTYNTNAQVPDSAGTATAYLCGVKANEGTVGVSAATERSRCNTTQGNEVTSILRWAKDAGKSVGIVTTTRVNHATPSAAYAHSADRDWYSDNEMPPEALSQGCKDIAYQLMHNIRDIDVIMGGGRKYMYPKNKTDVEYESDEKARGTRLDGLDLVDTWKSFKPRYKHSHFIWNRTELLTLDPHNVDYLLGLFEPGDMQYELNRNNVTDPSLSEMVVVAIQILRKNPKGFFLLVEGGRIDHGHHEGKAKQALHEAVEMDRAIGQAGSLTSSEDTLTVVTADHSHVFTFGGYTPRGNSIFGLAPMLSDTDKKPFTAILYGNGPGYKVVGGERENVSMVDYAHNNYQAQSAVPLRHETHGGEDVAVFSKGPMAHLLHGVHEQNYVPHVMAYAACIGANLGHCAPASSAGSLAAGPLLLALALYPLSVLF
# TNAP act hi DEA: TNAP activators at high phosphate acceptor level, primary screen, biochemical, luminescence, uHTS. purified TNAP, CDP-star luminescence, 1 M DEA, 30 min; stronger effect = higher value; 0 = EDTA background, 1 = DMSO-only activity. activation factor at 20 µM. 200,000 tested, under 10 active. Alkaline phosphatase, tissue-nonspecific isozyme (Homo sapiens), P05186;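 active = activation factor at least 2 at 20 µM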
#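 Measured by: Luminescent substrate turnover signal | Test system: Human TNAP | Input: TNAP 1/800 final | Dosing: 20 µM single point | Schedule: 30 min, room temperature | Controls: EDTA wells as negative control, DMSO wells as positive control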
# CHT block: inhibitors of human choline transporter CHT; AID 488975, 2010; High affinity choline transporter 1 (Homo sapiens), Q9GZV3; 310,000 compounds, 0.86% hits; B-score at 10 µM; CHT-expressing cells, membrane potential dye, choline response; stronger effect = lower value;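 active = B-score over 3 SD under the library average, and starting fluorescence ratio not unusually high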;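 also: choline stimulus applied at its EC90 after an EC20 pre-addition; B-score computed on integrated fluorescence ratio after choline addition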
# ABCB6 inh MLPCN: ABCB6 transporter inhibitors, primary screen, K562-ABCB6 cells, flow cytometry, MLPCN library | K562-ABCB6 porphyrin accumulation, 1 h; stronger effect = lower value | fluorescence ratio to DMSO, % at 10 µM | ATP-binding cassette sub-family B member 6 (Homo sapiens), Q9NP58 | AID 602162, 2011 | 360,000 compounds, 0.19% hits;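 active = fluorescence ratio to DMSO below 75%, the collection mean minus 3 SD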;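 also: signal is porphyrin accumulated inside mitochondria; 100% equals median channel fluorescence of DMSO control wells; lower ratio means ABCB6 inhibition with less porphyrin fluorescence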
# TNAP inh no acc: human TNAP enzyme inhibitors, primary screen, biochemical, luminescent, no phosphate acceptor, uHTS; Alkaline phosphatase, tissue-nonspecific isozyme (Homo sapiens), P05186; purified TNAP, CDP-star luminescence, 30 min; inhibition, % at 20 µM; 200,000 compounds, 0.26% hits;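 active = tissue-nonspecific alkaline phosphatase inhibition above about 50% at 20 µM in the single-dose screen, limit read from the data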;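 also: 0% = DMSO negative control and 100% = EDTA positive control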
# CHT act confirm: CHT activators, confirmation, cell-based, membrane potential dye, duplicate. shares compounds with CHT PAM. CHT-expressing cells, membrane potential dye fluorescence (FDSS); % of choline EC20–EC90 response window; HEK293 expressing CHT LV-AA mutant; choline added at its EC20. activation, % at 10 µM. 2,500 compounds, 91% hits. AID 504833, 2011;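 active = primary screen active, with duplicate mean activation above negative control mean plus 3 SD, cut at about 11% in these data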
# HEK293 MP dye: membrane potential response in parental HEK293 cells, counter-screen for CHT activator project, cell-based, membrane potential dye | membrane potential dye fluorescence (FDSS); measured after EC20 choline addition | shares compounds with CHT PAM | 2,500 compounds, 62% hits | AID 623908, 2012 | ratio readout change at 10 µM, hits read low;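 active = duplicate-averaged ratio beyond 3 SD from buffer wells, up or down, though filed actives are nearly all decreases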
# Numbers without * were called inactive; i = inactive; . = no result given. Compounds with a hit are over-represented: about 1.4% of the library has one in this group of screens.
SMILES,CHT PAM,TNAP inh hiacc,TNAP act hi DEA,CHT block,ABCB6 inh MLPCN,TNAP inh no acc,CHT act confirm,HEK293 MP dye
C/C(=N/OC(=O)c1c(-c2ccccc2Cl)noc1C)c1cnccn1,i,-3,1,i,102,-6,.,.
CC(C)CN1CCN(Cc2cccn2-c2ccc(Cl)cn2)CC1CCO (configuration not stated),i,0,1,i,101,-4,54*,i
CCOC(=O)c1ccc2c(c1)n(CC)c(/C=C/N(C)c1ccccc1)[n+]2CC,7.4*,0,1,i,92,14,44*,-63*
Cc1cc(OC(C)C(=O)NCCN2CCOCC2)c2c(C)c(C)c(=O)oc2c1 (configuration not stated),i,.,.,i,98,.,58*,-56*
N#Cc1nc(COc2ccccc2)oc1N1CCN(Cc2ccccc2)CC1,10*,-6,1.1,i,86,-10,36*,i
CC(C)(C)c1ccc(CC(=O)N2CCC2(C)C(=O)NS(=O)(=O)c2cccc(OC(F)F)c2)cc1 (configuration not stated),.,.,.,.,97,.,.,.
Cc1ccc(S(=O)(=O)N(C)C)cc1NC(=S)NC(=O)C12CC3CC(CC(C3)C1)C2,i,-3,1,i,92,-6,3,i
O=[N+]([O-])c1cnc2nc(-c3ccncc3)nn2c1O,i,-7,1.1,i,102,11,44*,-45*
COCC(=O)N(Cc1cc2cccc(C)c2[nH]c1=O)c1ccccc1,i,.,.,i,97,.,.,.
Cc1ccc(F)c(NC=C2C(=O)OC(C)(C)OC2=O)c1,i,-6,1.1,i,90,-15,.,.
O=C(COc1ccccc1F)N1N=C(c2cccs2)CC1c1ccco1 (configuration not stated),.,.,.,.,94,.,.,.
N#Cc1ccc(OCc2c(-c3ccccc3)nnn2CC(=O)O)cc1,.,.,.,.,100,.,.,.
O=C(NCc1ccccc1)/C(=C\c1ccc(F)cc1)NC(=O)c1ccco1,.,.,.,.,100,.,.,.
COc1ccc(OC)c(S(=O)(=O)Nc2cc3c(cc2N2CCCC2)n(C)c(=O)c(=O)n3C)c1,7.2*,.,.,i,100,.,53*,-60*
CCOC(=O)Cn1c2c(c(=N)c3c1CCC3)CCCC2,i,-8,1.1,i,99,-2,42*,-34*
Cc1cc(=S)n(-c2ccccc2)n1C,7*,0,1,i,98,-4,8,i
COc1cc(NC(=O)CN2C(=O)C(c3ccccc3)=NC23CCCCCC3)cc(OC)c1,7.6*,-4,1,i,95,-10,6,i
Cc1ccc(N/C(N)=N/c2nc(CSc3nnc(N)s3)cc(=O)[nH]2)cc1,i,.,.,i,98,.,5,i
Cc1noc(C)c1NC(=O)N(C)C[C@H]1Oc2ccc(NC(=O)NC3CCCCC3)cc2C(=O)N([C@H](C)CO)C[C@@H]1C,.,.,.,.,96,.,.,.
NS(=O)(=O)c1ccc(CCNC(=O)c2ccc3ccccc3n2)cc1,i,2,1,i,95,-15,.,.
COc1ccc(N)c2c1C(=O)c1ccccc1C2=O,7.4*,29,0.7,i,98,19,48*,-54*
COc1ccc2c(c1)c1ncn(CCN3CCCC3)c(=O)c1n2C,6.5*,-6,1.1,i,102,-14,45*,-24*
CSc1nc(-c2ccccc2)nn1S(=O)(=O)c1ccc(Cl)cc1,i,-7,1.1,i,101,2,.,.
CCOc1ccc(-n2c(SCC(N)=O)nc3sc4c(c3c2=O)CCN(C)C4)cc1,i,.,.,i,96,.,38*,-33*
COc1ccc(CC2(C)OC(c3ccc(C)c([N+](=O)[O-])c3)=NN2C(C)=O)cc1 (configuration not stated),i,.,.,i,101,.,27*,i
SMILES,CHT PAM,TNAP inh hiacc,TNAP act hi DEA,CHT block,ABCB6 inh MLPCN,TNAP inh no acc,CHT act confirm,HEK293 MP dye
CCOC(=O)CSc1nc2sc3c(c2c(=O)n1C1CCCCC1)CCN(C)C3,8.1*,3,1,i,97,7,27*,-29*
O=C(Nc1ccc(-n2cnnn2)cc1)C1CCCN1C(=O)NC1CCCCC1 (configuration not stated),i,-3,1,i,88,-7,.,.
CCOc1cccc2sc(N(CCN(C)C)C(=O)c3ccc4ccccc4c3)nc12,9.5*,.,.,i,96,.,25*,-78*
CC12Cc3ccc4ccccc4c3C=C1C[N+](C)(C)C2 (configuration not stated),i,-4,1,i,98,-18,.,.
Nc1nonc1C(=O)NCCNCc1cc(Br)ccc1OCc1ccccc1F,i,-5,1,i,92,-3,22*,i
COc1ccc(-c2c[n+](CC(=O)c3cccs3)c3n2CCC3)cc1,i,.,.,i,98,.,44*,-31*
CCN(CC)C(=O)[C@H]1C[C@H](CC(=O)NCCN2CCOCC2)C(=O)N2CCc3c([nH]c4cc(-c5ccco5)ccc34)[C@]12C,.,.,.,.,90,.,.,.
CSc1nc(SCC(=O)NCc2ccco2)c2c3c(sc2n1)CN(C)CC3,i,.,.,i,72*,.,.,.
COc1ccc(-c2nn(-c3ccccc3)cc2CNCCN2CCOC2=O)c(F)c1,i,2,1,i,100,-5,.,.
O=C1c2ccccc2N2C(=O)c3ccccc3[C@H]2N1c1ccccc1,i,-7,1.1,i,99,-13,.,.
CN(C)CCNc1ncnc2ccccc12,i,2,1,i,96,1,18*,-53*
CCCCC(=O)Nc1ccccc1N1CCN(c2ccccc2)CC1,i,-6,1.1,i,97,-12,22*,i
CCOC(=O)Cn1c(C)cc(=O)c2cccc(C)c21,i,0,1,i,99,-9,53*,-74*
Cn1cc(CN2C[C@H]3CC[C@H]2C3)c(-c2ccccc2F)n1,i,-2,1,i,98,-8,.,.
CCCCCCCn1c2c(c(=N)c3ccccc31)CCC2,17*,-7,1.1,i,97,1,75*,-43*
CN(C)C=NCCn1c(N2CCOCC2)nc2c1c(=O)n(C)c(=O)n2C,14*,1,1,i,97,-6,68*,-70*
Cc1cc(N2CCN(S(=O)(=O)c3ccc(Cl)cc3)CC2)c2ccccc2n1,i,-8,1.1,i,92,-2,.,.
